In ChEMBL document CHEMBL3124843, “Synthesis, cytostatic, antimicrobial, and anti-HCV activity of 6-substituted 7-(het)aryl-7-deazapurine ribonucleosides” (J Med Chem, 2014):
pEC50, pIC50: −log10 of the molar value. Calls of active or inactive are those of the source. The rule behind the calls is not given here.

Legend:
Candida parapsilosis = assay: Antifungal activity against Candida parapsilosis after 48 hrs; format: functional, organism-based
[1] = Cytostatic activity against human CEM-DNR-bulk cells after 72 hrs by MTT assay; format: functional, cell-based
Method in brief: (§1)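 IC50 is the concentration that cuts cell growth by 50%, read by quantitative metabolic MTT staining after a 3-day treatment. The resistant sublines were made by raising the concentration of the cytotoxic drug step by step. CEM-DNR-bulk (daunorubicin-selected) stably overexpresses mrp-1. K562-TAX (paclitaxel-selected) expresses only mdr-1. HCT116p53−/− carries null p53 alleles. BJ and MRC-5 are nonmalignant fibroblasts.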

[2] = Cytotoxicity against human HuH7 cells infected with Hepatitis C virus subtype 2a; format: cell-based, Huh-7
A549 = assay: Cytostatic activity against human A549 cells after 72 hrs by MTT assay; format: functional, cell-based; settings: A549, 72 h; method in brief: as §1
Staphylococcus aureus [3] = assay: Antibacterial activity against Staphylococcus aureus CCM 3953 after 24 hrs; format: functional, organism-based
Pseudomonas aeruginosa [4] = assay: Antibacterial activity against multi-resistant Pseudomonas aeruginosa A/16575 after 24 hrs; format: functional, organism-based
Escherichia coli [5] = assay: Antibacterial activity against multi-resistant Escherichia coli C/16702 after 24 hrs; format: functional, organism-based
[6] = Antiproliferative activity against human HeLaS3 cells after 72 hrs by XTT assay; format: functional, cell-based; settings: HeLa S3, 72 h
Method in brief: (§2)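 Antiproliferative test on HL-60 promyelocytic leukemia and HeLa S3 cervical carcinoma cells growing in liquid suspension.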

Hepatitis C virus [7] = assay: Antiviral activity against Hepatitis C virus subtype 2a infected in human HuH7 cells; format: functional, organism-based, Hepacivirus hominis; settings: genotype 2a, Huh-7
Pseudomonas aeruginosa [8] = assay: Antibacterial activity against Pseudomonas aeruginosa CCM 3955 after 24 hrs; format: functional, organism-based
Hepatitis C virus [9] = assay: Antiviral activity against Hepatitis C virus subtype 1b infected in human HuH7 cells; format: functional, organism-based, Hepacivirus hominis; settings: genotype 1b, Huh-7
CCRF-CEM = assay: Cytostatic activity against human CCRF-CEM cells after 72 hrs by MTT assay; format: functional, cell-based; method in brief: as §1
K562 [10] = assay: Cytostatic activity against human K562 cells after 72 hrs by MTT assay; format: functional, cell-based; settings: K562, 72 h; method in brief: as §1
MRC5 = assay: Cytostatic activity against human MRC5 cells after 72 hrs by MTT assay; format: ADME, cell-based; settings: MRC5, 72 h; method in brief: as §1
HCT-116 [11] = assay: Cytostatic activity against p53-deficient human HCT116 cells after 72 hrs by MTT assay; format: functional, cell-based; settings: HCT-116, 72 h; method in brief: as §1
HepG2 = assay: Antiproliferative activity against human HepG2 cells after 72 hrs by XTT assay; format: functional, cell-based; settings: HepG2, 72 h
Pichia kudriavzevii = assay: Antifungal activity against Candida crusei after 48 hrs; format: functional, organism-based
Candida tropicalis = assay: Antifungal activity against Candida tropicalis after 48 hrs; format: functional, organism-based
BJ = assay: Cytostatic activity against human BJ cells after 72 hrs by MTT assay; format: ADME, cell-based; method in brief: as §1
K562 [12] = assay: Cytostatic activity against paclitaxel-resistant human K562 cells after 72 hrs by MTT assay; format: functional, cell-based; settings: K562, 72 h; method in brief: as §1
[13] = Cytotoxicity against human HuH7 cells infected with Hepatitis C virus subtype 1b; format: cell-based, Huh-7
Enterococcus faecalis = assay: Antibacterial activity against Enterococcus faecalis CCM 4224 after 24 hrs; format: functional, organism-based
HCT-116 [14] = assay: Cytostatic activity against human HCT116 cells after 72 hrs by MTT assay; format: functional, cell-based; settings: HCT-116, 72 h; method in brief: as §1
Staphylococcus aureus [15] = assay: Antibacterial activity against methicillin-resistant Staphylococcus aureus MRSA 4591 after 24 hrs; format: functional, organism-based
[16] = test system: Staphylococcus haemolyticus; assay: Antibacterial activity against methicillin-resistant Staphylococcus haemolyticus A/16568 after 24 hrs; format: functional, organism-based
HL-60 = assay: Antiproliferative activity against human HL60 cells after 72 hrs by XTT assay; format: functional, cell-based; settings: HL-60, 72 h; method in brief: as §2
Escherichia coli [17] = assay: Antibacterial activity against Escherichia coli CCM 3954 after 24 hrs; format: functional, organism-based
Candida albicans = assay: Antifungal activity against Candida albicans after 48 hrs; format: functional, organism-based

SMILES	Activity (Candida parapsilosis)	pIC50 [1]	CC50 [2] [µM]	pIC50 (A549)	Activity (Staphylococcus aureus [3])	Activity (Pseudomonas aeruginosa [4])	Activity (Escherichia coli [5])	pIC50 [6]	pEC50 (Hepatitis C virus [7])	Activity (Pseudomonas aeruginosa [8])	pEC50 (Hepatitis C virus [9])	pIC50 (CCRF-CEM)	pIC50 (K562 [10])	pIC50 (MRC5)	pIC50 (HCT-116 [11])	pIC50 (HepG2)	Activity (Pichia kudriavzevii)	Activity (Candida tropicalis)	pIC50 (BJ)	pIC50 (K562 [12])	further results
O=c1[nH]cnc2c1c(-c1ccoc1)cn2[C@@H]1O[C@H](CO)[C@@H](O)[C@H]1O	inactive	< 4.70	> 44	< 4.70	inactive	inactive	inactive	< 4.70	4.65	inactive	5.34	5.04	4.90	< 4.00	4.83	4.92	inactive	inactive	< 4.00	4.84	CC50 [13]: > 44 µM; Activity (Enterococcus faecalis): inactive; pIC50 (HCT-116 [14]): 4.99; Activity (Staphylococcus aureus [15]): inactive; Activity [16]: inactive; pIC50 (HL-60): 5.20; Activity (Escherichia coli [17]): inactive; Activity (Candida albicans): inactive
Cc1ncnc2c1c(Br)cn2[C@@H]1O[C@H](CO)[C@@H](O)[C@H]1O	inactive	< 4.70	28.2	< 4.70	inactive	inactive	inactive	4.86	4.68	inactive	4.92	4.82	< 4.70	4.61	4.71	5.26	inactive	inactive	< 4.00	4.80	CC50 [13]: 35.6 µM; Activity (Enterococcus faecalis): inactive; pIC50 (HCT-116 [14]): 4.80; Activity (Staphylococcus aureus [15]): inactive; Activity [16]: inactive; pIC50 (HL-60): 5.14; Activity (Escherichia coli [17]): inactive; Activity (Candida albicans): inactive
Nc1nc2c(c(-c3cc4ccccc4o3)cn2[C@@H]2O[C@H](CO)[C@@H](O)[C@H]2O)c(=O)[nH]1	inactive	< 4.70	> 44	< 4.00	inactive	inactive	inactive	< 4.70	< 4.36	inactive	< 4.36	< 4.70	< 4.70	< 4.00	< 4.00	< 4.70	inactive	inactive	< 4.00	< 4.70	CC50 [13]: > 44 µM; Activity (Enterococcus faecalis): inactive; pIC50 (HCT-116 [14]): < 4.00; Activity (Staphylococcus aureus [15]): inactive; Activity [16]: inactive; pIC50 (HL-60): < 4.70; Activity (Escherichia coli [17]): inactive; Activity (Candida albicans): inactive
